Assay results: ChEMBL document CHEMBL4673335, “Store-Operated Calcium Entry as a Therapeutic Target in Acute Pancreatitis: Discovery and Development of Drug-Like SOCE Inhibitors” (J Med Chem, 2020)
Values belong to the compound of their own block, whether it stands above or below them. Active and inactive are the calls of the source. The calls are words filed in the database; no cut-off is given here.

Columns and labels:
Format in all cases: cell-based
HEK293 [1] = experiment: Cytotoxicity in HEK293 cells assessed as cell viability at 50 uM after 72 hrs by MTT assay; details: human, hek293, 72 h
Outline: (§1)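 MTT viability in HEK cells after 72 h treatment at 50 μM, with or without 100 μM uridine. MTT at 0.25 mg/mL final for 60 min at 37 °C, solubilized in isopropyl alcohol/HCl (1 M), absorbance read at 570 nm. Mean ± SEM, Student t-test against control.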

HEK293 [2] = experiment: Cytotoxicity in HEK293 cells assessed as cell viability at 50 uM after 72 hrs in presence of excess uridine by MTT assay; details: human, hek293, 72 h; outline: as §1
[3] = molecular target: T1, ORAI1/STIM1 (Homo sapiens) (UniProt Q96D31+Q13586); experiment: Inhibition of STIM1/Orai1 (unknown origin) expressed in HEK293 cells assessed as reduction in tBHQ-induced calcium response at 10 uM relative to control
T1 sequence (Q13586 23-685 partner limits assumed): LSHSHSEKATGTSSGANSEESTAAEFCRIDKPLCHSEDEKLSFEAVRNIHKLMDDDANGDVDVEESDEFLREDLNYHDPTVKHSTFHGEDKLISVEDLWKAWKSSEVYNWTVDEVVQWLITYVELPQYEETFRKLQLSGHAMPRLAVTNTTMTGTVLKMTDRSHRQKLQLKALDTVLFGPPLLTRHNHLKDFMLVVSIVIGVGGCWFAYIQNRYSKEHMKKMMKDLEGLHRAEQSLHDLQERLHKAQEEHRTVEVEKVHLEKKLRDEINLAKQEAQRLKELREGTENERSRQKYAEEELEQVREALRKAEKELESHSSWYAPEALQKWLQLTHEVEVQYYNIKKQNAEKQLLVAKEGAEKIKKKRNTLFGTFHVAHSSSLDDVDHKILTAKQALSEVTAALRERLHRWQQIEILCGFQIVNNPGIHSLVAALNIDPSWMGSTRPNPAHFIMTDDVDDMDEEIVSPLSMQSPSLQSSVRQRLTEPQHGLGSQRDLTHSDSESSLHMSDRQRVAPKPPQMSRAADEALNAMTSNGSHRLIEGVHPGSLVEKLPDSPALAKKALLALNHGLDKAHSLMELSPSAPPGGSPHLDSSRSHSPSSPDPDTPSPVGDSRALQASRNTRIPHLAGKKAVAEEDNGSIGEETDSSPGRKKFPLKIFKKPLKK
T1 sequence (Q96D31 whole entry): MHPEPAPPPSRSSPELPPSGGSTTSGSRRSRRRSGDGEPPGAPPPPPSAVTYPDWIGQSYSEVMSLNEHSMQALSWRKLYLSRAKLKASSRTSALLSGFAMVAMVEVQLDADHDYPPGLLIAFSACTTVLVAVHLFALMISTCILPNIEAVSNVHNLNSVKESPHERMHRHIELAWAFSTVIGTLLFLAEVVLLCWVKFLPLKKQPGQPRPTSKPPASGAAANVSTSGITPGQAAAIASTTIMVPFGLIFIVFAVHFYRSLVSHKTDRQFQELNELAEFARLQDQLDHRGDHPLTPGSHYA
Outline: (§2)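 HEK cells, calcium imaging by fluorescence microscopy. Ca2+ added after 600 s and intracellular levels recorded. Traces averaged over 200 cells, then scored as AUC, peak amplitude and slope of the Ca2+ rise versus untreated control. Compound working solutions diluted from a 50 mM DMSO stock to 0.1% DMSO in physiologic buffer.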

HEK293 [4] = experiment: Cytotoxicity in HEK293 cells assessed as cell viability at 10 uM after 24 hrs by MTT assay; details: human, hek293, 24 h
Outline: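 MTT viability assay. HEK cells seeded at 20,000 per well, treated 24 h after plating for a further 24 h. MTT at 0.25 mg/mL final for 60 min at 37 °C. Crystals dissolved in isopropyl alcohol/HCl (1 M), absorbance read at 570 nm. Compounds diluted to 0.1% DMSO in culture medium.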

ORAI1/STIM1 = ORAI1/STIM1 (Homo sapiens, UniProt Q13586+Q96D31); experiment: Inhibition of STIM1/Orai1 (unknown origin) expressed in HEK293 cells assessed as reduction in tBHQ-induced calcium response
ORAI1/STIM1, sequence (Q96D31 whole entry): as above
ORAI1/STIM1, sequence (Q13586 whole entry): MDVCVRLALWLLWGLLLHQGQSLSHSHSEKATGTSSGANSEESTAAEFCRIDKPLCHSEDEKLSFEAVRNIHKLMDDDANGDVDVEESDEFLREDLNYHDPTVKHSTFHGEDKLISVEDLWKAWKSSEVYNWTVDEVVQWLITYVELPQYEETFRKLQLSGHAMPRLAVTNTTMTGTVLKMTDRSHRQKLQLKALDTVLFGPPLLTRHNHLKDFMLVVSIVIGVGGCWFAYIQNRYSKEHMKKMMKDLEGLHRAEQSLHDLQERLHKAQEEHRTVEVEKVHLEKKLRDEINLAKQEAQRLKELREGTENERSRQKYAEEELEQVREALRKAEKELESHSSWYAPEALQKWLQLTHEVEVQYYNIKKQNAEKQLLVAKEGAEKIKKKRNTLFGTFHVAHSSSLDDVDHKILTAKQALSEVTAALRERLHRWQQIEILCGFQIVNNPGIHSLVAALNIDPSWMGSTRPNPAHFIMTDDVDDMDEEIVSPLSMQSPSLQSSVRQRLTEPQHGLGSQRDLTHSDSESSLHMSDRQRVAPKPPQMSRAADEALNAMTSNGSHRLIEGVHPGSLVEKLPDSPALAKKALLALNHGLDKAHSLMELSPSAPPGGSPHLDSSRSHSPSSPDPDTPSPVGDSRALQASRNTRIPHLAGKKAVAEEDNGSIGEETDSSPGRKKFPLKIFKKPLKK

[5] = molecular target: T1, ORAI1/STIM1 (Homo sapiens); experiment: Inhibition of STIM1/Orai1 (unknown origin) expressed in HEK293 cells assessed as reduction in tBHQ-induced calcium response by measuring decrease in calcium entry AUC at 10 uM relative to control; outline: as §2
[6] = molecular target: T1, ORAI1/STIM1 (Homo sapiens); experiment: Inhibition of STIM1/Orai1 (unknown origin) expressed in HEK293 cells assessed as reduction in tBHQ-induced calcium response by measuring decrease in peak amplitude of calcium entry at 10 uM relative to control; outline: as §2
[7] = dose 3.0 µM, in the assay text read “at 3 uM” for “at 10 uM”

Compound: Cc1cccc(F)c1C(=O)Nc1cnc(-c2cc3c(cc2Cl)OC(F)(F)O3)cn1 [ZEGOCRACTIN]
Activity (HEK293 [1]): Toxic
Activity (HEK293 [2]): Toxic

Compound: CSc1cccc(-c2ccc(-c3cn(-c4cccc(C(=O)O)c4)nn3)cc2)c1
inhibition ([3]; dose 10.0 µM): 0%

Compound: COc1ccc(OC)c(-c2ccc(-n3cc(-c4ccncc4F)nn3)cc2)c1
inhibition ([3]; dose 10.0 µM): -4.9%

Compound: COc1ccc(OC)c(-c2ccc(-c3cn(-c4ccncc4F)nn3)cc2)c1
inhibition ([3]; dose 10.0 µM): 26.2%

Compound: COc1ccc(OC)c(-c2ccc(-n3cc(-c4cccc(C(=O)O)c4)nn3)cc2)c1
inhibition ([3]; dose 10.0 µM): 76.2%

Compound: COc1ccc(OC)c(-c2ccc(-c3cn(-c4ccncc4)nn3)cc2)c1
inhibition ([3]; dose 10.0 µM): -1.7%

Compound: COc1cccc(OC)c1-c1ccc(-n2cc(-c3cccc(C(=O)O)c3)nn2)cc1
inhibition ([3]; dose 10.0 µM): 25.8%

Compound: COc1cc(OC)cc(-c2ccc(-c3cn(-c4cccc(C(=O)O)c4)nn3)cc2)c1
inhibition ([3]; dose 10.0 µM): 75.4%

Compound: COc1cccc(-c2ccc(-c3cn(-c4cccc(C(=O)O)c4)nn3)cc2)c1
inhibition [3, 7]: 29.5%

Compound: O=C(O)c1cccc(-n2cc(-c3ccc(-c4ccc5c(c4)OCCO5)cc3)nn2)c1
inhibition ([3]; dose 10.0 µM): 81.1%
Activity (HEK293 [4]): 71.7%

Compound: COc1ccc(OC)c(-c2ccc(-c3cn(-c4ccnc(C(=O)O)c4)nn3)cc2)c1
inhibition ([3]; dose 10.0 µM): 57.2%

Compound: O=C(O)c1cccc(-c2cn(-c3ccc(-c4ccc5c(c4)OCO5)cc3)nn2)c1
inhibition ([3]; dose 10.0 µM): 67.3%

Compound: O=C(O)c1cccc(-n2cc(-c3ccc(-c4ccc5c(c4)OCO5)cc3)nn2)c1
inhibition ([3]; dose 10.0 µM): 0%

Compound: C/C(O)=C(\C#N)C(=O)Nc1ccc(C(F)(F)F)cc1 [TERIFLUNOMIDE]
Activity (HEK293 [1]): Non-Toxic

Compound: O=C(Nc1ccc(-n2nc(C(F)(F)F)cc2C(F)(F)F)cc1)c1ccncc1F
Activity (HEK293 [1]): Toxic
Activity (HEK293 [2]): Toxic

Compound: COc1ccccc1-c1ccc(-c2cn(-c3cccc(C(=O)O)c3)nn2)cc1
inhibition [3, 7]: 12%

Compound: COc1ccc(OC)c(-c2ccc(-n3cc(-c4ccccn4)nn3)cc2)c1
inhibition ([3]; dose 10.0 µM): 0%

Compound: COc1ccc(-c2ccc(-n3cc(-c4cccc(C(=O)O)c4)nn3)cc2)c(OC)c1
inhibition ([3]; dose 10.0 µM): 56.4%

Compound: O=C(O)c1cccc(-c2cn(-c3ccc(-c4cccc(O)c4)cc3)nn2)c1
inhibition [3, 7]: 0%

Compound: Cc1c(-c2ccc(-c3ccccc3F)cc2)nc2ccc(F)cc2c1C(=O)O [BREQUINAR]
Activity (HEK293 [1]): Non-Toxic

Compound: COc1ccc(OC)c(-c2ccc(-n3cc(-c4ccnc(C(=O)O)c4)nn3)cc2)c1
inhibition ([3]; dose 10.0 µM): 79.9%

Compound: COc1ccc(OC)c(-c2ccc(-c3cn(-c4cccc(C(=O)O)c4)nn3)cc2)c1
inhibition ([3]; dose 10.0 µM): 87.8%
Activity (HEK293 [4]): 71.8%
IC50 (ORAI1/STIM1): 1790 nM
inhibition [5]: Active
inhibition [6]: Active

Compound: COc1ccc(-c2ccc(-c3cn(-c4cccc(C(=O)O)c4)nn3)cc2)c(OC)c1
inhibition ([3]; dose 10.0 µM): 53%

Compound: CSc1cccc(-c2ccc(-n3cc(-c4cccc(C(=O)O)c4)nn3)cc2)c1
inhibition [3, 7]: 23.6%

The next lines start with results.

inhibition ([3]; dose 10.0 µM): 51%
Compound: O=C(O)c1cccc(-c2cn(-c3ccc(-c4ccccc4)cc3)nn2)c1

inhibition [3, 7]: 54.3%
Compound: COc1ccc(-c2ccc(-n3cc(-c4cccc(C(=O)O)c4)nn3)cc2)cc1OC

inhibition ([3]; dose 10.0 µM): 51.8%
Compound: O=C(O)c1cccc(C(=O)Nc2ccc(-c3ccc4c(c3)OCCO4)cc2)c1
Activity (HEK293 [4]): 50.3%
Activity (HEK293 [1]): Toxic
Activity (HEK293 [2]): Non-Toxic

inhibition ([3]; dose 10.0 µM): 44.1%
Compound: O=C(O)c1cccc(-n2cc(-c3ccc(-c4cccc5c4OCCO5)cc3)nn2)c1

IC50 (ORAI1/STIM1): 1200 nM
Compound: O=C(O)c1cccc(-c2cn(-c3ccc(-c4ccc5c(c4)OCCO5)cc3)nn2)c1
Activity (HEK293 [1]): Non-Toxic
Activity (HEK293 [2]): Non-Toxic

inhibition ([3]; dose 10.0 µM): 73.5%
Compound: COC(=O)c1cc(-n2cc(-c3ccc(-c4cc(OC)ccc4OC)cc3)nn2)ccn1

inhibition [3, 7]: 1.8%
Compound: O=C(O)c1cccc(-n2cc(-c3ccc(-c4ccccc4)cc3)nn2)c1

inhibition ([3]; dose 10.0 µM): 1.2%
Compound: COc1ccc(OC)c(-c2ccc(-c3cn(-c4cccnc4)nn3)cc2)c1

inhibition ([3]; dose 10.0 µM): 39.6%
Compound: COc1ccc(-c2ccc(-c3cn(-c4cccc(C(=O)O)c4)nn3)cc2)cc1OC

inhibition ([3]; dose 10.0 µM): 22.6%
Compound: O=C(O)c1cccc(NC(=O)c2ccc(-c3ccc4c(c3)OCCO4)cc2)c1
Activity (HEK293 [4]): 95.3%
Activity (HEK293 [2]): Non-Toxic

inhibition ([3]; dose 10.0 µM): 45.9%
Compound: COc1ccccc1-c1ccc(-n2cc(-c3cccc(C(=O)O)c3)nn2)cc1
